Columns and labels:
[1] = biological target: DNA-dependent protein kinase catalytic subunit (Homo sapiens, UniProt P78527); experiment: Inhibition of DNA-PK using EPPLSQEAFADLWKK as substrate after 5 mins by ADP-Glo kinase assay
[2] = biological target: Phosphatidylinositol 4,5-bisphosphate 3-kinase catalytic subunit gamma isoform (Homo sapiens, UniProt P48736); experiment: Inhibition of PI3Kgamma by HTRF assay in presence of ATP
[3] = biological target: T1, Phosphatidylinositol 4,5-bisphosphate 3-kinase catalytic subunit delta isoform (Homo sapiens, UniProt O00329); experiment: Inhibition of PI3Kdelta by HTRF assay in presence of ATP
T1 sequence (O00329 whole entry): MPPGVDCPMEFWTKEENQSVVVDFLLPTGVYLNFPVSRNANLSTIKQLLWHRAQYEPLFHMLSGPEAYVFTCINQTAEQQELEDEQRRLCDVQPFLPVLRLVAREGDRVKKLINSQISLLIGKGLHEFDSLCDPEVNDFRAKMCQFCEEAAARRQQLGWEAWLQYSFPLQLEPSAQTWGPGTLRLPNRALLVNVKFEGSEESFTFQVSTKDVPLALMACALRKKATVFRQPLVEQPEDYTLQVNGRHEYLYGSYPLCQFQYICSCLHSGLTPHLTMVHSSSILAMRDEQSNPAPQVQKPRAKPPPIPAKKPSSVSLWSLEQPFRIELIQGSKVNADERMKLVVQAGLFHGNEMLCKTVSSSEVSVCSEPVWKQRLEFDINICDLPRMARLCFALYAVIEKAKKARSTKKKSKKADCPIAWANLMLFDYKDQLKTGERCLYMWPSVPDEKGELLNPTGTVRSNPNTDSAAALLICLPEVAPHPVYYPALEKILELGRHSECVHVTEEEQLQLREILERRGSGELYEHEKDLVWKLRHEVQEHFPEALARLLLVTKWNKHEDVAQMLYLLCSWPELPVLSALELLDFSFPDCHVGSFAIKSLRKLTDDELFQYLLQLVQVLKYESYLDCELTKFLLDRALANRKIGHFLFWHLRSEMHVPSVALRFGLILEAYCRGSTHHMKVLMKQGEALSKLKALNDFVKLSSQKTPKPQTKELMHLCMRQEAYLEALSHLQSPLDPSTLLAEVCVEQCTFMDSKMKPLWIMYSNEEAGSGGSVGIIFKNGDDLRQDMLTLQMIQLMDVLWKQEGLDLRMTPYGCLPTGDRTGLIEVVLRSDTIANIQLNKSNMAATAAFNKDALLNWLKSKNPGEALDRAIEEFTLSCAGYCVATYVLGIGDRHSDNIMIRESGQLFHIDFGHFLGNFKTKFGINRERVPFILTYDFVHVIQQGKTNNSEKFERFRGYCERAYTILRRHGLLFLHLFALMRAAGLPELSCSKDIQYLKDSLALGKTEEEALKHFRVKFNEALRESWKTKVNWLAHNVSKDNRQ

[4] = biological target: Phosphatidylinositol 4,5-bisphosphate 3-kinase catalytic subunit beta isoform (Homo sapiens, UniProt P42338); experiment: Inhibition of PI3Kbeta by HTRF assay in presence of ATP
[5] = biological target: Phosphatidylinositol 4,5-bisphosphate 3-kinase catalytic subunit alpha isoform (Homo sapiens, UniProt P42336); experiment: Inhibition of PI3Kalpha by HTRF assay in presence of ATP
[6] = Antiplatelet activity against human platelet assessed as inhibition of collagen-induced platelet aggregation incubated for 2 mins before collagen induction by two-channel platelet aggregometer; assay type: functional, cell-based
How it was run: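 Venous blood from healthy, drug-free volunteers collected into trisodium citrate 22.0 g/L. Aggregation was measured optically in a two-channel aggregometer, following an earlier protocol.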

Phosphatidylinositol 4,5-bisphosphate 3-kinase catalytic subunit gamma isoform, sequence (P48736 whole entry, canonical isoform): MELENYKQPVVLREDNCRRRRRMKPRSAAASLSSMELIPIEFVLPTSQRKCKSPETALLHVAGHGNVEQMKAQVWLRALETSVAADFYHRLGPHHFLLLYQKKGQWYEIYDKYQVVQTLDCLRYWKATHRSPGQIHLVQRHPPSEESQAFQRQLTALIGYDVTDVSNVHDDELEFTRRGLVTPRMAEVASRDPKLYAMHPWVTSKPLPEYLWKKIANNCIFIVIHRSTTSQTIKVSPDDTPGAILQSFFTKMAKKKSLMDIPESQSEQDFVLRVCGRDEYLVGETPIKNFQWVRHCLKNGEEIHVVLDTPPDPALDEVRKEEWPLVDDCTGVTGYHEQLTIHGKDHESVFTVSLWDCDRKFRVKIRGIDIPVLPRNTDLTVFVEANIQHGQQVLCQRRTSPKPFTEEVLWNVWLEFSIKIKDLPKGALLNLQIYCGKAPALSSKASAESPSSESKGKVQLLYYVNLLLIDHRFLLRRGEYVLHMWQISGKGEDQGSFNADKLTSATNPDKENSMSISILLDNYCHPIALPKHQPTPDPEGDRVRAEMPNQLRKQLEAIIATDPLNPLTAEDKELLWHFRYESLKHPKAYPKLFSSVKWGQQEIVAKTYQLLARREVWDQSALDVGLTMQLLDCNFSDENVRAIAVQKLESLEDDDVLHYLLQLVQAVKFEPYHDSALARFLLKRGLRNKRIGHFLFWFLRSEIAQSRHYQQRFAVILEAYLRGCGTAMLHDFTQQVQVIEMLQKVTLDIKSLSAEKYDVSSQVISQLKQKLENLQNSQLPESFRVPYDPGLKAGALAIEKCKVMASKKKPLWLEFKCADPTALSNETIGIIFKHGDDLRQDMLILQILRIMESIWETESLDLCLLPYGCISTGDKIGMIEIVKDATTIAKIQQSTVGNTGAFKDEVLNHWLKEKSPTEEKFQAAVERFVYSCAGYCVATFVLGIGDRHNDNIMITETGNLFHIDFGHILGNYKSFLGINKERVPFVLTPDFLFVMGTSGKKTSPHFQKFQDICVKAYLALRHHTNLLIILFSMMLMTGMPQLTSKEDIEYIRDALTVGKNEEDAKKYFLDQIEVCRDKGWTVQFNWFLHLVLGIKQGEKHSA
Phosphatidylinositol 4,5-bisphosphate 3-kinase catalytic subunit beta isoform, sequence (P42338 whole entry, canonical isoform): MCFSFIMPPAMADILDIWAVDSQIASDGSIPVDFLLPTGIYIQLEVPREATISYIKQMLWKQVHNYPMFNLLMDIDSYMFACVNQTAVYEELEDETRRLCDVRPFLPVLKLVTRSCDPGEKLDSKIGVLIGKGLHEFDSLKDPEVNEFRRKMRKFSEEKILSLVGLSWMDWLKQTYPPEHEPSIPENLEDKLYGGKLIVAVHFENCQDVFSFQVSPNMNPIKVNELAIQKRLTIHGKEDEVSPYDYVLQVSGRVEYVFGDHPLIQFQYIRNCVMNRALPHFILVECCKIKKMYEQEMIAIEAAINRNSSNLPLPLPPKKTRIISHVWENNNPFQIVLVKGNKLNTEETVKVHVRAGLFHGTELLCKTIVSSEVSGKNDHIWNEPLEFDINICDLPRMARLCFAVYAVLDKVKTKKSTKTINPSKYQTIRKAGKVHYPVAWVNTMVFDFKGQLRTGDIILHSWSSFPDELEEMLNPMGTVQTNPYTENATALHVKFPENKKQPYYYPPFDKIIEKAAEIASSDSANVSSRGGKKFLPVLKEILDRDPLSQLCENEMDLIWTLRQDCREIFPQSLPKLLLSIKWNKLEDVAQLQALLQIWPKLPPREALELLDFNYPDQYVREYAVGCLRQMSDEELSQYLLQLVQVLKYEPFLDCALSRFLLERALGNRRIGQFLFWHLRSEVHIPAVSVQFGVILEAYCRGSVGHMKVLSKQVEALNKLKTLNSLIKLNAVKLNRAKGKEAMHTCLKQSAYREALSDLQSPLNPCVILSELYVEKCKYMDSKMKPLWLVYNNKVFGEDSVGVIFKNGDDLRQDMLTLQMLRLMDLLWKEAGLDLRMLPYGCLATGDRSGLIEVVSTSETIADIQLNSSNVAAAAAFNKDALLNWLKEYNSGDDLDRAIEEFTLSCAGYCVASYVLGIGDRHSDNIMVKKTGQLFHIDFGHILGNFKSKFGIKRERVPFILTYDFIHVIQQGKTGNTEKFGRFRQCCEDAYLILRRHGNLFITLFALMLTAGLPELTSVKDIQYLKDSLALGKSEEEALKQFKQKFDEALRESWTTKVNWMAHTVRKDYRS
Phosphatidylinositol 4,5-bisphosphate 3-kinase catalytic subunit alpha isoform, sequence (P42336 whole entry, canonical isoform): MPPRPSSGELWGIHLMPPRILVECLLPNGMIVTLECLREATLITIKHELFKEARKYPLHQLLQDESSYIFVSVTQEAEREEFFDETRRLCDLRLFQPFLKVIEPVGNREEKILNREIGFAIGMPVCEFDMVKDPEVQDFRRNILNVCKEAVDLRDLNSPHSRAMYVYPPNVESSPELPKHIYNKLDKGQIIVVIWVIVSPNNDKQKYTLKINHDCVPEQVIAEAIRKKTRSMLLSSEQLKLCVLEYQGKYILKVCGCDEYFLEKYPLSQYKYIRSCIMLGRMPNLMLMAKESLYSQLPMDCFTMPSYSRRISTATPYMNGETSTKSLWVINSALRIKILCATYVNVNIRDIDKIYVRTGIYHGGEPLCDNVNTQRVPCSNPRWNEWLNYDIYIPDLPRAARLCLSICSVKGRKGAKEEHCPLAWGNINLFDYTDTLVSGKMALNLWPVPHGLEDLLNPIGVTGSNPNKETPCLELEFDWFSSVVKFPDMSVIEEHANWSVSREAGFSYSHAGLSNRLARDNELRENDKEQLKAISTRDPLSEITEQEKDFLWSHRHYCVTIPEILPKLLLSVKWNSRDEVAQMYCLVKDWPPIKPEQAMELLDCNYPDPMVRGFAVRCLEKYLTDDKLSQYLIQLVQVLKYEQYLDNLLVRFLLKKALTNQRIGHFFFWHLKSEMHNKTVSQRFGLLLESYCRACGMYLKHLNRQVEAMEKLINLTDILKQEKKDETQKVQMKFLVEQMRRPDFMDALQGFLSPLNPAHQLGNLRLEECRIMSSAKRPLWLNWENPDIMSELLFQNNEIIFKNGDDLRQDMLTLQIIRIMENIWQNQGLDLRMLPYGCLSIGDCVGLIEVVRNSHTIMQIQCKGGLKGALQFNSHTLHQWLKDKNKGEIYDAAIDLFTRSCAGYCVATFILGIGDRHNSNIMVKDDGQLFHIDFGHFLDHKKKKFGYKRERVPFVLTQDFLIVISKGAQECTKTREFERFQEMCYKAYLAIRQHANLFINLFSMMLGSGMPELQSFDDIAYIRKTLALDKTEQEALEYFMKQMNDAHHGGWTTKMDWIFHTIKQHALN

Compound | IC50 [1] [µM] | IC50 [6] [µM] | also measured
CN1CCN(CCOc2cccc3c(=O)nc(N4CCOCC4)oc23)CC1 | 1.7 |  | 
O=c1nc(N2CCOCC2)oc2cc(OCc3ccccn3)ccc12 | 2.7 |  | 
Cc1c(OCc2ccccn2)ccc2c(=O)nc(N3CCOCC3)oc12 | 1.3 |  | 
O=c1nc(N2CCOCC2)oc2cc(OCc3cccnc3)ccc12 | 2.5 |  | 
Cc1c(OCc2cccnc2)ccc2c(=O)nc(N3CCOCC3)oc12 | 0.28 |  | IC50 [2]: 0.72 µM; IC50 [3]: 2.02 µM; IC50 [4]: 0.14 µM; IC50 [5]: 0.13 µM
O=c1nc(N2CCOCC2)oc2c(OCc3cccnc3)cccc12 | 0.36 |  | 
O=c1nc(N2CCOCC2)oc2cc(OCc3ccncc3)ccc12 | 4.2 |  | 
Cc1c(OCc2ccncc2)ccc2c(=O)nc(N3CCOCC3)oc12 | 1.2 |  | 
O=c1nc(N2CCOCC2)oc2c(OCc3ccncc3)cccc12 | 1.6 |  | 
O=c1nc(Nc2cccnc2)oc2c(-c3ccccc3)cccc12 |  | 76 | 
O=c1nc(Nc2cccnc2)oc2ccccc12 |  | 90 | 
Cc1cccc2c(=O)nc(N(Cc3cccnc3)c3cccnc3)oc12 |  | 100 | 
O=c1nc(N(Cc2cccnc2)c2cccnc2)oc2c(-c3ccccc3)cccc12 |  | 65 | 
O=c1nc(N(Cc2ccncc2)c2cccnc2)oc2c(-c3ccccc3)cccc12 |  | 75 | 
O=c1nc(N(Cc2ccncc2)c2cccnc2)oc2cc(OCc3ccncc3)ccc12 |  | 55 | 
Cc1c(OCc2ccccn2)ccc2c(=O)nc(N(Cc3ccccn3)c3cccnc3)oc12 |  | 35 | 
Cc1c(OCc2cccnc2)ccc2c(=O)nc(N(Cc3cccnc3)c3cccnc3)oc12 | 2.5 | 10 | 
Cc1c(OCc2ccccn2)ccc2c(=O)n(Cc3ccccn3)c(=O)oc12 |  | 85 | 
Cc1c(OCc2cccnc2)ccc2c(=O)n(Cc3cccnc3)c(=O)oc12 | 10 | 75 | 
Cc1c(OCc2ccccc2)ccc2c(=O)n(Cc3ccccc3)c(=O)oc12 |  | 85 | 
O=c1nc(N2CCOCC2)oc2c(OCc3ccccn3)cccc12 | 0.62 |  | 
Cc1cccc2c(=O)nc(N(Cc3ccccn3)c3cccnc3)oc12 | 25.2 |  | 
O=c1nc(N(Cc2ccccn2)c2cccnc2)oc2c(OCc3ccccn3)cccc12 | 7.8 |  | 
O=c1nc(N(Cc2cccnc2)c2cccnc2)oc2c(OCc3cccnc3)cccc12 | 13.5 |  | 
O=c1nc(N(Cc2ccccn2)c2cccnc2)oc2cc(OCc3ccccn3)ccc12 | 5.7 |  | 
O=c1nc(N(Cc2cccnc2)c2cccnc2)oc2cc(OCc3cccnc3)ccc12 | 14.8 |  | 
O=c1nc(N2CCOCC2)oc2c(-c3ccccc3)cccc12 | 0.3 |  | IC50 [2]: 1.5 µM; IC50 [3]: 0.95 µM; IC50 [4]: 3.36 µM; IC50 [5]: 4.07 µM
CN1CCN(CCOc2ccc3c(=O)nc(N4CCOCC4)oc3c2)CC1 | 6.8 |  | 
Cc1c(OCCN2CCN(C)CC2)ccc2c(=O)nc(N3CCOCC3)oc12 | 0.5 |  | IC50 [2]: ≥ 100 µM; IC50 [3]: ≥ 100 µM; IC50 [4]: ≥ 100 µM; IC50 [5]: ≥ 100 µM
